These results are taken from ChEMBL document CHEMBL3785062, “Preparation and Evaluation of Radiolabeled Antibody Recruiting Small Molecules That Target Prostate-Specific Membrane Antigen for Combined Radiotherapy and Immunotherapy” (J Med Chem, 2016).

Series [1] relates to Tumour. Kind of series: Drug uptake in tumor of human LNCAP cells xenografted NCR nu/nu mouse at 0.19 to 0.36 MBq, iv at 6 hrs. It counts as ADME, organism-based, Neoplasm. Conditions: in vivo; call rule not given here. Put shortly: (§1)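 NCr nu/nu male mice carrying subcutaneous right-flank LNCaP xenografts (2 × 10^6 cells in Matrigel:DPBS), used 4–7 weeks after inoculation. Tail-vein injection of 0.19–0.36 MBq 125I tracer in 0.9% saline. Killed at 1 and 6 h; tissues collected and counted, expressed as %ID/g ± SEM. Group sizes n = 2–3.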
For orientation: Xenograft models place foreign cells or tissue in a host animal.

Series [2] can be described thus: Stability of compound in saline up to 48 hrs. It counts as physicochemical. Conditions: buffer.
Series [3] concerns LNCaP. Kind of series: Drug internalization in PSMA expressing human LNCAP cells at 10 nM incubated for 2 hrs at 4 degC measured for 10 mins by gamma counting analysis. In kind it is ADME, cell-based. Conditions: 0.01 µM.
In series [4] the test system is Tumour. Put plainly: Drug uptake in tumor of human LNCAP cells xenografted NCR nu/nu mouse at 0.19 to 0.36 MBq, iv at 1 hr. It counts as ADME, organism-based, Neoplasm. The note with it: in vivo. The procedure, abridged:
as §1

Series [5] is described as follows: Drug uptake in gall bladder of human LNCAP cells xenografted NCR nu/nu mouse at 0.19 to 0.36 MBq, iv at 1 hr. In kind it is ADME, organism-based. The note with it: in vivo. The procedure, abridged:
as §1

Series [6] can be described thus: Ratio of drug level in tumor to blood in human LNCAP cells xenografted NCR nu/nu mouse at 0.19 to 0.36 MBq, iv at 6 hrs. It counts as ADME, organism-based. Put shortly: as §1
The nature of series [7]: Chemical stability in solid state at -10 degC. In kind it is physicochemical.
Series [8] has as its system LNCaP. Put plainly: Drug internalization in PSMA expressing human LNCAP cells at 10 nM incubated for 2 hrs at 37 degC measured for 10 mins by gamma counting analysis. The note with it: 0.01 µM. It counts as ADME, cell-based.
The nature of series [9]: Drug uptake in gall bladder of human LNCAP cells xenografted NCR nu/nu mouse at 0.19 to 0.36 MBq, iv at 6 hrs. In kind it is ADME, organism-based. Put shortly:
as §1

A short description of series [10]: Ratio of drug level in tumor to blood in human LNCAP cells xenografted NCR nu/nu mouse at 0.19 to 0.36 MBq, iv at 1 hr. In kind it is ADME, organism-based. The procedure, abridged: as §1
The nature of series [11]: Drug uptake in thyroid gland of human LNCAP cells xenografted NCR nu/nu mouse at 0.19 to 0.36 MBq, iv at 1 to 6 hrs. The note with it: in vivo. It counts as ADME, organism-based. The procedure, abridged:
as §1

In series [12] the test system is LNCaP. Put plainly: Drug internalization in PSMA expressing human LNCAP cells at 5 nM incubated for 2 hrs at 4 degC measured for 10 mins by gamma counting analysis. It counts as ADME, cell-based. Conditions: 0.005 µM.
Series [13] deals with LNCaP. Kind of series: Drug internalization in PSMA expressing human LNCAP cells at 5 nM incubated for 2 hrs at 37 degC measured for 10 mins by gamma counting analysis. It counts as ADME, cell-based. Conditions: 0.005 µM.
For series [14], the system named is Kidney. Kind of series: Drug uptake in kidney of human LNCAP cells xenografted NCR nu/nu mouse at 0.19 to 0.36 MBq, iv at 1 hr. The note with it: in vivo. In kind it is ADME, organism-based. Put shortly: as §1
The nature of series [15]: Drug uptake in small intestine of human LNCAP cells xenografted NCR nu/nu mouse at 0.19 to 0.36 MBq, iv at 6 hrs. It counts as ADME, organism-based. Conditions: in vivo. Put shortly:
as §1

The test system of series [16] is Blood. Put plainly: Drug uptake in blood of human LNCAP cells xenografted NCR nu/nu mouse at 0.19 to 0.36 MBq, iv at 1 hr. Conditions: in vivo. It counts as ADME, organism-based. Put shortly:
as §1

Series [17] concerns Kidney. Put plainly: Drug uptake in kidney of human LNCAP cells xenografted NCR nu/nu mouse at 0.19 to 0.36 MBq, iv at 6 hrs. It counts as ADME, organism-based. The note with it: in vivo. The procedure, abridged:
as §1

The nature of series [18]: Drug uptake in small intestine of human LNCAP cells xenografted NCR nu/nu mouse at 0.19 to 0.36 MBq, iv at 1 hr. It counts as ADME, organism-based. Conditions: in vivo. Put shortly:
as §1

By Kp is commonly meant tissue or fluid exposure divided by exposure in the circulation. For `O=C(O)CC[C@H](NC(=O)N[C@@H](CCCCNC(=O)Cn1nnc(COCCOCCOCCOCCOCCOCCOCCOCCNc2ccc([N+](=O)[O-])cc2[N+](=O)[O-])c1[125I])C(=O)O)C(=O)O`, the Drug uptake in series [1] was 3.24 % ID/g; in series [3], “Not Active”; in series [4], 3.01 % ID/g; in series [5], “Active”; in series [8], “Active”; in series [9] (in vivo, 6 h), “Not Active”. Also, the Drug uptake entry in series [11] is “Active”. Moreover, the Stability result was “Stable” in series [2] and 3 weeks in [7]. Also, the Kp at 6 h in series [6] was 3.4. Further, in series [10], the Kp at 1 h came out at 10.

Turning to `O=C(O)CC[C@H](NC(=O)N[C@@H](CCCCNC(=O)Cn1cc([125I])nn1)C(=O)O)C(=O)O`, the Drug uptake entry was “Not Active” in series [12] and “Active” in series [13].

In the case of `O=C(O)CC[C@H](NC(=O)N[C@@H](CCCCNC(=O)Cn1nnc([125I])c1CNc1ccc([N+](=O)[O-])cc1[N+](=O)[O-])C(=O)O)C(=O)O`, the Drug uptake was 68.35 % ID/g in series [14]; 9.8 % ID/g in series [1]; 2.18 % ID/g in series [15]; 0.36 % ID/g in [16]; 66.46 % ID/g in series [17]; 12.21 % ID/g in [4]. In addition, the Drug uptake in series [5] turned out to be 92.46 % ID/g; in series [18] it was 47.37 % ID/g. For the same molecule, in [6], the Kp at 6 h was 59. The tissue uptake at 6 h in series [9] (NCR nu/nu, gall bladder, read-out: Drug uptake) turned out to be 7.89 %ID/g. The Kp at 1 h in series [10] came out at 35.
